Laboratory results published in ChEMBL document CHEMBL1781959, “Synthesis and in vitro antitumor activity of substituted quinazoline and quinoxaline derivatives: search for anticancer agent” (Eur J Med Chem, 2011).

Tests used:
Type in all cases: functional
[1] = system: LOX IMVI; test: Anticancer activity against human LOXIMVI cells assessed as cell growth promotion at 10^-5 M after 48 hrs by SRB assay relative to control
[2] = system: HT-29; test: Anticancer activity against human HT-29 cells assessed as cell growth promotion at 10^-5 M after 48 hrs by SRB assay relative to control
[3] = system: COLO 205; test: Anticancer activity against human COLO205 cells assessed as cell growth promotion at 10^-5 M after 48 hrs by SRB assay relative to control
[4] = system: SW-620; test: Anticancer activity against human SW620 cells assessed as cell growth promotion at 10^-5 M after 48 hrs by SRB assay relative to control
[5] = system: NCI-H23; test: Anticancer activity against human NCI-H23 cells assessed as cell growth promotion at 10^-5 M after 48 hrs by SRB assay relative to control
[6] = system: M14; test: Anticancer activity against human M14 cells assessed as cell growth promotion at 10^-5 M after 48 hrs by SRB assay relative to control
[7] = system: ACHN; test: Anticancer activity against human ACHN cells assessed as cell growth promotion at 10^-5 M after 48 hrs by SRB assay relative to control
[8] = system: IGROV-1; test: Anticancer activity against human IGROV1 cells assessed as cell growth promotion at 10^-5 M after 48 hrs by SRB assay relative to control
[9] = Anticancer activity against human […] cells assessed as cell growth promotion at 10^-5 M after 48 hrs by SRB assay relative to control
[10] = system: OVCAR-4; test: Anticancer activity against human OVCAR4 cells assessed as cell growth promotion at 10^-5 M after 48 hrs by SRB assay relative to control
[11] = system: HOP-62; test: Anticancer activity against human HOP62 cells assessed as cell growth promotion at 10^-5 M after 48 hrs by SRB assay relative to control
[12] = system: NCI-H322M; test: Anticancer activity against human NCI-H322M cells assessed as cell growth promotion at 10^-5 M after 48 hrs by SRB assay relative to control
[13] = system: U-251; test: Anticancer activity against human U251 cells assessed as cell growth promotion at 10^-5 M after 48 hrs by SRB assay relative to control
[14] = system: HL-60(TB); test: Anticancer activity against human HL-60(TB) cells assessed as cell growth promotion at 10^-5 M after 48 hrs by SRB assay relative to control
Procedure, shortened: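 NCI-60 single-dose screen: compound at 10^-5 M, 48 h at 37 °C, 5% CO2; cells grown in RPMI 1640 with 5% FBS and 2 mM L-glutamine, pre-incubated 24 h before dosing. Adherent cells fixed with cold TCA; endpoint is sulforhodamine B protein staining. Percent growth of treated cells is reported relative to untreated control.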

[15] = system: UACC-62; test: Anticancer activity against human UACC62 cells assessed as cell growth promotion at 10^-5 M after 48 hrs by SRB assay relative to control
[16] = system: NCI-H522; test: Anticancer activity against human NCI-H522 cells assessed as cell growth promotion at 10^-5 M after 48 hrs by SRB assay relative to control
[17] = system: BT-549; test: Anticancer activity against human BT549 cells assessed as cell growth promotion at 10^-5 M after 48 hrs by SRB assay relative to control
[18] = system: SNB-75; test: Anticancer activity against human SNB75 cells assessed as cell growth promotion at 10^-5 M after 48 hrs by SRB assay relative to control
[19] = system: SK-MEL-2; test: Anticancer activity against human SK-MEL-2 cells assessed as cell growth promotion at 10^-5 M after 48 hrs by SRB assay relative to control

Row | SMILES | Activity [1] | Activity [2] | Activity [3] | Activity [4] | Activity [5] | Activity [6] | Activity [7] | Activity [8] | Activity [9] | Activity [10] | Activity [11] | Activity [12] | Activity [13] | Activity [14] | Activity [15] | Activity [16] | Activity [17] | Activity [18] | Activity [19]
1 | Oc1ccccc1/C=C/c1nc2ccccc2nc1SCc1nc2ccccc2[nH]1 | 78.17% | 83.56% | 96.37% | 93.22% | 76.93% | 70.2% | 69.99% | 59.92% | 63.38% | 25.22% | 73.71% | 80.01% | 83.34% | 26.78% | 58.04% | – | – | – | –
2 | COc1ccc(OC)c(/C=C/c2nc3ccccc3nc2SCc2nc3ccccc3[nH]2)c1 | 93.9% | 80.4% | 104% | 96.03% | 92.16% | 99.58% | 94.36% | 79.39% | 77.53% | – | 87.33% | 94.87% | 104% | 91.21% | 80.62% | – | – | – | –
3 | C(=C\c1nc2ccccc2nc1SCc1nc2ccccc2[nH]1)/c1ccccc1 | 56.83% | – | 75.7% | 83.03% | 52.23% | 76.83% | 76.83% | 87.44% | 47.73% | 2.71% | 88.3% | 86.4% | 79.81% | 77.83% | 61.37% | – | – | – | –
4 | N#Cc1ccc(/C=C/c2ccc(NC(=O)c3ccccc3NC(=O)c3ccco3)cc2)cc1 | 109% | – | 124% | 106% | 94.62% | 112% | 104% | 110% | 108% | 100% | 111% | 102% | 100% | 84.98% | 99% | 106% | 109% | 80% | 116%
5 | O=c1c2ccccc2nc(-c2ccco2)n1O | 107.97% | 103.19% | 107.29% | 107.69% | 105.41% | 89.53% | 98.81% | 103.91% | – | 114.55% | 112.74% | 97.18% | 110.85% | 95.84% | 92.42% | – | 103.7% | 86.97% | 103.59%
6 | CN(C)c1ccc(/C=C/c2nc3ccccc3nc2SCc2nc3ccccc3[nH]2)cc1 | 103% | 101% | 110% | 102% | 102% | 92.21% | 103% | 116% | 100% | – | 100% | 97.59% | 102% | 87.19% | 84.34% | – | – | – | –
7 | O=C(O)c1ccc(-n2c(-c3ccco3)nc3ccccc3c2=O)cc1 | 98.82% | 92% | 103.97% | 106.15% | 98.82% | 103.37% | 101.24% | 91.67% | – | 100.6% | 107.05% | 97.61% | 102.8% | 94.52% | 84.67% | 109.67% | 100.59% | 89.2% | 93.19%
8 | O=C(Nc1ccccc1C(=O)Nc1ccc(/C=C/C=C/c2ccccc2)cc1)c1ccccc1 | 84.87% | 111% | 121% | 107% | 91.39% | 83.75% | 87.29% | 78.34% | 63.43% | – | 93.96% | 81.13% | 95.87% | 92.43% | 84.87% | 70.1% | 86.19% | 82.74% | 96.46%
9 | COc1cc(/C=C/c2ccc(NC(=O)c3ccccc3NC(=O)c3ccccc3)cc2)ccc1O | 92% | 121% | 115% | 109% | 105% | 92.83% | 97.71% | 96.3% | 79.36% | – | 94.69% | 91.92% | 103% | 97.49% | 98.83% | 99.45% | 95.53% | 85.88% | 104%
10 | NS(=O)(=O)c1ccc(NC(=O)c2ccccc2NC(=O)c2ccco2)cc1 | 101.6% | 99.28% | – | 101.9% | 110.8% | 113.1% | 101% | 117% | 117.5% | 98% | 106% | 119.5% | 99.55% | 93.06% | 107% | 90.78% | 111% | 87.71% | 115.3%
11 | Oc1ccc(/C=C/c2nc3ccccc3nc2SCc2nc3ccccc3[nH]2)cc1 | 95.29% | 86.49% | 119% | 95.64% | 102% | 100% | 93.62% | 71.03% | 85.51% | 107% | 101% | – | 95.56% | 84.38% | 96.99% | – | – | 93.68% | –
12 | N#Cc1ccc(/C=C/c2nc3ccccc3nc2SCc2nc3ccccc3[nH]2)cc1 | 100% | 89.43% | 105% | 98.13% | 105% | 99.32% | 100% | 103% | 102% | – | 99.49% | 120% | 107% | 94.7% | 100% | – | – | – | –
